Reference: ChEMBL document CHEMBL1649111, “Restoration of susceptibility of intracellular methicillin-resistant Staphylococcus aureus to beta-lactams: comparison of strains, cells, and antibiotics” (Antimicrob Agents Chemother, 2008)
Converted amounts (≈) assume the structure as drawn.

Legend:
Staphylococcus aureus [1] = assay: Bacteriostatic activity against beta-lactamase negative methicillin-susceptible Staphylococcus aureus ATCC 25923 infected in human THP-1 cells assessed as decrease in bacterial growth after 24 hrs at pH 7.4; assay type: functional
Staphylococcus aureus [2] = assay: Bacteriostatic activity against Panton-valentine leukocidin positive community acquired methicillin-resistant Staphylococcus aureus NRS192 infected in human THP-1 cells assessed as decrease in bacterial growth after 24 hrs at pH 5.5; assay type: functional
In short: (§1)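 Human THP-1 macrophages infected with each S. aureus strain. Cloxacillin added extracellularly at about 0.01× to 100× the broth MIC measured at pH 5.5, with gentamicin 0.5 mg/liter to stop extracellular growth. Incubated 24 h. CFU counted per mg cell protein as change from the post-phagocytosis inoculum, n = 3. Emin, Emax and EC50 from a Hill fit; static concentration by graphical interpolation.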

Staphylococcus aureus [3] = assay: (§2) Antimicrobial activity against hospital acquired methicillin-resistant Staphylococcus aureus N4120210 obtained from urinary tract infection of patient infected in human THP-1 cells assessed as increase in bacterial count from original inoculum at low compound concentration after 24 hrs at pH 5.5; assay type: functional, Urine
In short: (§3)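 Bacteria phagocytosed by unactivated human THP-1 macrophages, then incubated 24 h with extracellular antibiotic at about 0.01× to 100× the pH 5.5 broth MIC. CFU per mg cell protein counted against the original inoculum, n = 3. A Hill-equation fit (slope factor 1) gave Emin and Emax, extrapolated to infinitely low and high concentration, and EC50. Static concentration was graphically interpolated.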

Staphylococcus aureus [4] = assay: Antimicrobial activity against hospital acquired methicillin-resistant Staphylococcus aureus ATCC 33591 infected in human THP-1 cells assessed as decrease in bacterial growth after 24 hrs at pH 5.5; assay type: functional, organism-based; conditions: ATCC 33591, THP-1, 24 h; in short: as §3
Staphylococcus aureus [5] = assay: Antimicrobial activity against hospital acquired methicillin-resistant and vancomycin-intermediate Staphylococcus aureus NRS126 obtained from patient with bloodstream infection by broth microdilution method at pH 5.5; assay type: functional
Staphylococcus aureus [6] = assay: Antimicrobial activity against hospital acquired methicillin-resistant Staphylococcus aureus N4120032 obtained from wound infection opf patient infected in human THP-1 cells assessed as decrease in bacterial growth after 24 hrs at pH 5.5; assay type: functional, organism-based; conditions: N4120032, THP-1, 24 h; in short: as §3
Staphylococcus aureus [7] = assay: Antimicrobial activity against intracellular beta-lactamase negative methicillin-susceptible Staphylococcus aureus ATCC 25923 infected in human keratinocytes assessed as increase in bacterial count from original inoculum at low compound concentration after 24 hrs at pH 7.4; assay type: functional
In short: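 Primary human skin keratinocytes or Calu-3 bronchial epithelial cells infected with MSSA ATCC 25923 at 5 × 10⁷ to 1 × 10⁸ bacteria/ml, 2 h internalization. Postphagocytosis inoculum 1.5 × 10⁶ to 3.0 × 10⁶ CFU/mg protein. Cloxacillin concentration range for 24 h; CFU/mg protein change vs. inoculum (n = 3). Hill fit gives Emin/Emax; static concentration by graphical interpolation.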

Staphylococcus aureus [8] = assay: Antimicrobial activity against Panton-valentine leukocidin positive community acquired methicillin-resistant Staphylococcus aureus NRS192 obtained from patient with pneumonia and septic arthritis by broth microdilution method at pH 5.5; assay type: functional
Staphylococcus aureus [9] = assay: Antimicrobial activity against intracellular beta-lactamase negative methicillin-susceptible Staphylococcus aureus ATCC 25923 infected in human keratinocytes assessed as decrease in bacterial growth after 24 hrs at pH 7.4; assay type: functional, organism-based; conditions: ATCC 25923, 24 h
In short: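 Primary human skin keratinocytes or Calu-3 bronchial epithelial cells, given an inoculum of 5 × 10⁷ to 1 × 10⁸ bacteria/ml and 2 h for internalization. Post-phagocytosis load 1.5 × 10⁶ to 3.0 × 10⁶ CFU per mg cell protein. Cloxacillin dose range in mg/liter for 24 h, n = 3. Hill-derived Emin, Emax and EC50; static concentration interpolated.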

Staphylococcus aureus [10] = assay: Antimicrobial activity against hospital acquired methicillin-resistant Staphylococcus aureus HMC546 by broth microdilution method at pH 7.4; assay type: functional
In short: (§4)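 Minimal inhibitory concentration by broth microdilution at pH 7.4, read in mg/liter. The MRSA genotype was confirmed by mecA PCR, and the SCCmec subgroup was assigned by multiplex PCR.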

Staphylococcus aureus [11] = assay: Bacteriostatic activity against hospital acquired methicillin-resistant Staphylococcus aureus ATCC 33591 infected in human THP-1 cells assessed as decrease in bacterial growth after 24 hrs at pH 5.5; assay type: functional; in short: as §1
Staphylococcus aureus [12] = assay: Antimicrobial activity against intracellular hospital acquired methicillin-resistant Staphylococcus aureus ATCC 33591 infected in activated human THP-1 cells assessed as decrease in bacterial count from original inoculum at high compound concentration after 24 hrs at pH 7.4; assay type: functional
In short: (§5)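 THP-1 cells activated by 24-h culture with phorbol myristate acetate 2 mg/liter, then infected like unactivated THP-1. Cloxacillin dose range in mg/liter for 24 h. CFU per mg cell protein relative to the original inoculum, n = 3. Emin and Emax extrapolated from a Hill fit (slope 1), with EC50 as total drug; static concentration by graphical interpolation.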

Staphylococcus aureus [13] = assay: (§6) Antimicrobial activity against Panton-valentine leukocidin positive community acquired methicillin-resistant Staphylococcus aureus NRS192 obtained from patient with pneumonia and septic arthritis infected in human THP-1 cells assessed as decrease in bacterial count from original inoculum at high compound concentration after 24 hrs at pH 5.5; assay type: functional; in short: as §3
Staphylococcus aureus [14] = assay: Antimicrobial activity against hospital acquired methicillin-resistant Staphylococcus aureus N4120210 obtained from urinary tract infection of patient infected in human THP-1 cells assessed as decrease in bacterial count from original inoculum at high compound concentration after 24 hrs at pH 5.5; assay type: functional, Urine; in short: as §3
Staphylococcus aureus [15] = assay: as §2, with “methicillin-resistant and vancomycin-intermediate” for “methicillin-resistant”, “NRS18” for “N4120210”, “wound, skin and soft tissue” for “urinary tract”; assay type: functional; in short: as §1
Staphylococcus aureus [16] = assay: Antimicrobial activity against animal acquired methicillin-resistant Staphylococcus aureus N7112046 infected in human THP-1 cells assessed as increase in bacterial count from original inoculum at low compound concentration after 24 hrs at pH 5.5; assay type: functional; in short: as §3
Staphylococcus aureus [17] = assay: Antimicrobial activity against hospital acquired methicillin-resistant Staphylococcus aureus N4120210 obtained from urinary tract infection of patient infected in human THP-1 cells assessed as decrease in bacterial growth after 24 hrs at pH 5.5; assay type: functional, organism-based; conditions: N4120210, THP-1, Urine
In short: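 THP-1 macrophages were infected, then incubated 24 h with cloxacillin at extracellular concentrations from about 0.01× to 100× the MIC measured in broth at pH 5.5, with gentamicin 0.5 mg/liter to block extracellular growth. CFU per mg cell protein were counted as change from the original inoculum (n = 3). A Hill-equation fit gave Emax, EC50 (multiples of MIC) and static concentration.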

Staphylococcus aureus [18] = assay: as §6, with “increase” for “decrease”, “low” for “high”; assay type: functional; in short: as §3
Staphylococcus aureus [19] = assay: Bacteriostatic activity against hospital acquired methicillin-resistant and vancomycin-intermediate Staphylococcus aureus NRS18 infected in human THP-1 cells assessed as decrease in bacterial growth after 24 hrs at pH 5.5; assay type: functional; in short: as §1
Staphylococcus aureus [20] = assay: Antimicrobial activity against hospital acquired methicillin-resistant Staphylococcus aureus N4120032 obtained from wound infection of patient by broth microdilution method at pH 7.4; assay type: functional; in short: as §4
Staphylococcus aureus [21] = assay: Bacteriostatic activity against Panton-valentine leukocidin positive community acquired methicillin-resistant Staphylococcus aureus N4090440 infected in human THP-1 cells assessed as decrease in bacterial growth after 24 hrs at pH 5.5; assay type: functional; in short: as §1
Staphylococcus aureus [22] = assay: Antimicrobial activity against intracellular beta-lactamase negative methicillin-susceptible Staphylococcus aureus ATCC 25923 infected in activated human THP-1 cells assessed as decrease in bacterial growth after 24 hrs at pH 7.4; assay type: functional, organism-based; conditions: ATCC 25923, THP-1, 24 h; in short: as §5

SMILES: Cc1onc(-c2ccccc2Cl)c1C(=O)N[C@@H]1C(=O)N2[C@@H]1SC(C)(C)[C@@H]2C(=O)O [CLOXACILLIN]
- Activity (Staphylococcus aureus [1]): 0.6 mg/L
- Activity (Staphylococcus aureus [2]): 16.6 ×MIC
- log10cfu (Staphylococcus aureus [3]): 2.6
- EC50 (Staphylococcus aureus [4]): 4.25 ×MIC
- MIC (Staphylococcus aureus [5]): 0.06 µg/mL (≈ 0.138 µM)
- EC50 (Staphylococcus aureus [6]): 9.26 ×MIC
- log10cfu (Staphylococcus aureus [7]): 2.64
- MIC (Staphylococcus aureus [8]): 0.06 µg/mL (≈ 0.138 µM)
- EC50 (Staphylococcus aureus [9]): 0.42 µg/mL (≈ 0.964 µM)
- MIC (Staphylococcus aureus [10]): 16 µg/mL (≈ 36.7 µM)
- Activity (Staphylococcus aureus [11]): 17.8 ×MIC
- log10cfu (Staphylococcus aureus [12]): 0.7
- log10cfu (Staphylococcus aureus [13]): 0.68
- log10cfu (Staphylococcus aureus [14]): 0.63
- log10cfu (Staphylococcus aureus [15]): 2.07
- log10cfu (Staphylococcus aureus [16]): 1.84
- EC50 (Staphylococcus aureus [17]): 8.51 ×MIC
- log10cfu (Staphylococcus aureus [18]): 1.84
- Activity (Staphylococcus aureus [19]): 14.1 ×MIC
- MIC (Staphylococcus aureus [20]): 1 µg/mL (≈ 2.29 µM)
- Activity (Staphylococcus aureus [21]): 17.4 ×MIC
- EC50 (Staphylococcus aureus [22]): 0.43 µg/mL (≈ 0.986 µM)
